# Screens: PubChem, several laboratories
# The list is not random: actives were taken first. Their share in the collection is about 2.4%.
# M18AAP inhibitor = blocks P. falciparum M18 aspartyl aminopeptidase | inhibition, % at 7.35 µM | hit rate 1.2% among 290,000 | AID 1822 | recombinant PfM18AAP, H-Glu-NHMec fluorogenic cleavage;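 active = inhibition above the campaign mean inhibition over all tested compounds plus 3 SD, cut at about 28% in these data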;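 also: 0% = plate median of test compound wells and 100% = 2 mM ZnCl2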
# APOBEC3G inh = APOBEC3G (human) deaminase inhibition | Q9HC16 | recombinant A3G, ssDNA deamination FAM/TAMRA fluorescence | inhibition, % at 20 µM | hit rate 0.28% among 330,000 | AID 493012;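 active = inhibition of at least 40% at 20 µM, with no more than 30% in the related APOBEC3A deaminase screen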;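 also: plate controls were DMSO wells with A3G for no effect and wells lacking A3G enzyme for full effect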
# APOBEC3A inh = inhibitors of human APOBEC3A DNA deaminase; P31941; recombinant A3A, FAM/TAMRA ssDNA deamination fluorescence; inhibition, % at 20 µM; hit rate 0.41% among 330,000;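 active = at least 40% inhibition at 20 µM here, with at most 30% in a related deaminase screen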;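 also: plate controls were A3A with DMSO for no effect and wells lacking A3A enzyme for full effect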
# Target sequence (P31941 whole entry, looked up): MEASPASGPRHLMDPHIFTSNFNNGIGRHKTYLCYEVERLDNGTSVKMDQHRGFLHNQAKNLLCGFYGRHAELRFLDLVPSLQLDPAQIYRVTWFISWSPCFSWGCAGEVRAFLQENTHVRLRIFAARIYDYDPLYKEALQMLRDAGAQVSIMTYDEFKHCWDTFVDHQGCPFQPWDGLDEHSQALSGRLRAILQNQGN
# HKDC1 inhibitor = blocks human hexokinase HKDC1 activity; Q2TB90; recombinant HKDC1, G6PDH/diaphorase resazurin coupled fluorescence; inhibition, % at 20 µM; hit rate 0.16% among 340,000;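 active = inhibition above about 35% when tested at 20 µM, limit read from the data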;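 also: plate controls were DMSO wells with enzyme for no effect and DMSO wells lacking enzyme for full effect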
#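 Incubation: 90 min at room temperature in dark / Material: recombinant HKDC1 (HK5) hexokinase enzyme, produced in-house / Quantity: enzyme 5 µg/mL final / Compound: one dose of 20 µM, 1% DMSO / Reagent: glucose and ATP substrates / Buffer or medium: Tris pH 8.0 buffer with MgCl2, Tween-20, BSA, BME / Technique: resorufin fluorescence at 613 nm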
# PfG6PD inh = PfG6PD (Plasmodium falciparum) enzyme inhibition | PfGluPho enzyme, NADPH resazurin-diaphorase fluorescence | inhibition, % at 20 µM | hit rate 0.78% among 350,000 | AID 504690;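 active = inhibition reaching at least a set limit at 20 µM in the primary screen, cut at about 59% in these data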;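 also: 0% = DMSO wells with substrate and 100% = DMSO wells lacking glucose-6-phosphate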
# SUMO HTRF inh = inhibitors of human SUMOylation (UBC9); inhibition, % at 35 µM; HTRF SUMOylation assay, SAE1/SAE2 + UBC9, in vitro; AID 2006; hit rate 0.36% among 290,000; P63279; in the data active = inhibition above about 50%, passing the limit was not always enough
# Target sequence (P63279 whole entry, looked up): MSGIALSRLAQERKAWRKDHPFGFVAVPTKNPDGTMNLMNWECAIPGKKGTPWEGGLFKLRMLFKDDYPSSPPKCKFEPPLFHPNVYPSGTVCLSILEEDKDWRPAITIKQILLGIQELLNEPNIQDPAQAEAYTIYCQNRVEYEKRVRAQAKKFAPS
# PfG6PD confirm = PfG6PD inhibition, single-dose confirmed | shares compounds with PfG6PD inh | recombinant PfGluPho, NADPH-diaphorase-resazurin fluorescence | inhibition, % at 20 µM | hit rate 34% among 2,400 | AID 504753;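 active = inhibition of at least 50% at 20 µM in any single replicate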;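 also: 0% = DMSO with substrate and 100% = DMSO lacking glucose-6-phosphate substrate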
# Diaphorase 10uM = diaphorase inhibition or oxidation at 10 uM NADPH; shares compounds with PfG6PD inh; diaphorase-coupled resazurin reduction, fluorescence, NADPH 10 uM; hit rate 39% among 820; inhibition, % at 20 µM;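 active = average inhibition reaching 50% or more with the compound at 20 µM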;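 also: resorufin red fluorescence formed as diaphorase reduces resazurin using NADPH; 0% = DMSO with enzyme and 100% = DMSO without enzyme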
# Diaph ctr 30uM = inhibits diaphorase or oxidizes, flagging false PfG6PD hits | Diaphorase/resazurin coupled assay, resorufin fluorescence, 30 uM NADPH | hit rate 29% among 820 | shares compounds with PfG6PD inh | inhibition, % at 20 µM | AID 504863;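 active = inhibition averaging 50% or more, tested at 20 µM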;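 also: 0% = DMSO with enzyme and 100% = DMSO wells lacking diaphorase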
# An asterisk follows results filed as active; . = not tested or not shown.
SMILES,M18AAP inhibitor,APOBEC3G inh,APOBEC3A inh,HKDC1 inhibitor,PfG6PD inh,SUMO HTRF inh,PfG6PD confirm,others
CC(=O)Nc1cc(C(C)(C)C)c(O)c(C(C)(C)C)c1,31*,-5,-3,-2,81*,12,-8,
COc1cccc(CNc2ccc(N3CCCCC3)cc2)c1OC,8,0,-3,10,52,0,.,
Oc1cccc(/C=N/NC(=S)Nc2cccnc2)c1O,16,.,.,-1,19,-10,.,
O=C(O)c1ccc(N2C(=O)/C(=C/C=C/c3ccccc3)SC2=S)cc1,17,-7,1,3,29,2,.,
O=C(OCc1cn(Cc2ccccc2)nn1)c1ccccc1,.,2,3,-1,-7,7,.,
Cc1cccc(NC(=S)/N=C(\N)Nc2nc(C)c3ccc(C)cc3n2)c1,-5,-4,-2,-5,-15,-4,.,
Cc1cc(NC(=O)c2ccc(NC(=O)C3CCCO3)cc2)ccc1Br (stereo unspecified),5,-5,-5,-6,14,-4,.,
CCN1/C(=C/c2ccc3cc(C)ccc3[n+]2CC)Sc2cc(C)ccc21,6,.,.,-1,-5,10,.,
Clc1ccc(-c2nc3ccc(Cl)cn3c2Cc2ccccc2)cc1,.,.,.,.,102*,.,17,
CC(=O)Nc1cccc(NC(=O)c2ccc3[nH]c(C)c(C)c3c2)c1,0,-10,-3,-3,78*,7,32,
O=C1C=CC(=O)N1c1ccc(-c2nc3ccccc3o2)cc1,.,.,.,.,108*,.,77*,Diaphorase 10uM=-25;Diaph ctr 30uM=-3
CC(=O)N1CC=C2C(C#N)=C(N)C(C#N)(C#N)[C@H](c3ccoc3)[C@H]2C1,-3,-3,0,-8,-3,15,.,
NC(=S)N/N=C/c1c[nH]c2ccccc12,22,-17,2,-1,22,18,.,
CC1=C(C(N)=O)C(c2ccccc2[N+](=O)[O-])n2ncnc2N1 (stereo unspecified),26,-1,-1,2,65*,23,0,
COc1ccc(-c2nnc(SCCOc3cccc(C)c3)n2N)cc1,-5,-5,-4,-1,7,3,.,
O=C(c1cccs1)N1CCN(Cc2ccccc2)CC1,-5,-6,0,-8,-12,12,.,
CCc1cc(-c2n[nH]c(C)c2-c2nc(C)cs2)c(O)cc1OC,7,-8,-1,-4,69*,-16,41,
CN(C(=S)Nc1cccnc1)c1ccc(O)cc1,23,.,.,5,67*,64,2,
CN(CC(=O)Nc1ccccc1Cl)C(=O)COC(=O)/C=C/c1cccc(C(F)(F)F)c1,.,-5,-2,-1,79*,.,29,
CC(C)c1ccc(N=C2N=C(N)c3ccccc32)cc1,-6,-6,-4,0,59*,5,30,
O=C(Cc1cccc2ccccc12)N/N=C/c1ccc(Sc2nc3ccccc3s2)o1,6,-4,-2,5,74*,-15,6,
O=C(NCC(c1ccc(F)cc1)N1CCOCC1)c1cc(F)c(F)c(F)c1F (stereo unspecified),-10,-10,-3,-4,0,-14,.,
CC(Nc1cc(N2CCN(S(C)(=O)=O)CC2)ccc1[N+](=O)[O-])c1ccccc1 (stereo unspecified),5,-10,-4,1,60*,-6,25,
S=c1[nH]nc(COc2ccccc2)n1/N=C/c1ccc(Cl)cc1Cl,11,-7,-6,2,-3,10,.,
COc1ccc2nc3n(c(=O)c2c1)-c1ncccc1C(=O)NC3CC(C)C (stereo unspecified),.,.,.,.,13,.,.,
SMILES,M18AAP inhibitor,APOBEC3G inh,APOBEC3A inh,HKDC1 inhibitor,PfG6PD inh,SUMO HTRF inh,PfG6PD confirm,others
CCc1ccn2cc(-c3ccc4c(c3)OCO4)nc2c1,2,-3,-3,0,65*,22,23,
O=C(CSc1nc2ccc(Cl)cc2[nH]1)Nc1ccc2[nH]c(=O)[nH]c2c1,.,-9,-5,23,60*,.,24,
N#CCC(=O)NNC(=S)NC(=O)C(c1ccccc1)c1ccccc1,16,-7,0,-18,-21,-69,.,
c1cc2c3c(cccc3c1)-c1cnccc1-2,.,.,.,-2,65*,.,32,
CCc1cccc(OCC(O)Cn2c(N3CCCCC3)nc3c2c(=O)[nH]c(=O)n3C)c1 (stereo unspecified),1,-7,-4,0,13,7,.,
NS(=O)(=O)c1ccc(CCNC(=O)CNC(=O)Cc2cccc3ccccc23)cc1,-8,-4,2,-2,8,19,.,
COc1ccc(C(=O)NC(=S)NNC(=O)c2cnccn2)cc1OC,-2,1,-1,-26,11,-9,.,
CCCc1nnc(NC(=O)c2ccc(N3C(=O)C4C5C=CC(C5)C4C3=O)cc2)s1 (stereo unspecified),12,-3,0,6,-17,-3,.,
COc1cc(CNn2c(C)n[nH]c2=S)cc(Cl)c1OCc1ccc(F)cc1,-8,-5,-8,10,46,0,.,
CC1(C)O[C@@H]2[C@H](O1)[C@@H](CO)O[C@H]2n1cnc2c(N)ncnc21,.,-6,3,-7,0,.,.,
COc1ccc(/C=N/n2c(-c3ccccc3)n[nH]c2=S)cc1,17,27,-4,-4,32,-7,.,
COC(=O)CCCC1=CC2=CC(=O)C(C)(OC(=O)c3cccs3)C(=O)C2=CN1CCc1ccccn1 (stereo unspecified),.,-13,-5,21,70*,22,23,
Cc1ccc(S(=O)(=O)N2CCCCC2)cc1NC(=O)C1CC(=O)N(c2ccc3c(c2)OCCO3)C1 (stereo unspecified),.,-7,-1,2,-8,.,.,
c1cc(CNc2ccc3c(c2)OCO3)ccn1,6,13,-1,23,61*,1,53*,Diaphorase 10uM=15;Diaph ctr 30uM=11
COc1ccc(C(=O)ON=C2C=C(C)C(=O)C(C)=C2)cc1,1,-4,-4,-2,76*,-15,52*,Diaphorase 10uM=13;Diaph ctr 30uM=15
CCOc1ccc(CNc2ccc(N3CCCC3)cc2)cc1,14,8,2,19,95*,-9,81*,Diaphorase 10uM=27;Diaph ctr 30uM=14
COc1cc(C(=O)O/N=C2\C=CC(=O)C(C)=C2)cc(OC)c1OC,-3,-10,-2,-7,68*,-13,49*,Diaphorase 10uM=89*;Diaph ctr 30uM=90*
